proCasp7 act: counter-screen for procaspase-3 activators: activators of human procaspase-7; actives 0.093% (n = 330,000); recombinant procaspase-7, Ac-DEVD-pNA absorbance 405 nm; D23A/D198A/D206A triple mutant, cannot self-cleave; scale: DMSO 0, 5 µM enzyme 100; P55210; AID 463210; activation, % at 8.5 µM;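 active means percent activation above the screen-wide mean plus 3 SD, cut at about 25% in these data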
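Assay system: Uncleavable procaspase-7 mutant enzyme / Input: 2 µM procaspase-7 mutant as dispensed / Dosing: single nominal 8.5 µM compound dose, 0.8% DMSO final / Timing: 1 h enzyme–compound preincubation and 2 h substrate reaction, both 25 °C / Detection: p-Nitroaniline absorbance at 405 nm, read at 0 and 120 min / Replication: singlicate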
proCasp3 act: activates human procaspase-3; P42574; recombinant procaspase-3 D3A, Ac-DEVD-pNA absorbance 405 nm; activation, % at 8.5 µM; actives 0.11% (n = 330,000); AID 463141;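 active means activation above the mean of all tested compounds plus 3 SD, cut at about 21% in these data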;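 further: 0% = DMSO alone and 100% = DMSO wells spiked with extra 5 µM PC-3 D3A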
Target sequence (P42574 whole entry D9A/D28A/D175A): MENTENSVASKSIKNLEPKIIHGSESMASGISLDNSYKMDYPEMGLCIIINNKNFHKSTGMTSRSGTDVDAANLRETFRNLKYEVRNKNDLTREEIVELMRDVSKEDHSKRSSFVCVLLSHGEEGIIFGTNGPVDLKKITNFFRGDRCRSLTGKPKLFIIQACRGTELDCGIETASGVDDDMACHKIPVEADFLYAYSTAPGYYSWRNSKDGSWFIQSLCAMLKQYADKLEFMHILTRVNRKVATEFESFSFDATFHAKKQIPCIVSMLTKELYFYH
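Assay system: Autoprocessing-dead procaspase-3 D3A mutant enzyme; also added: Ac-DEVD-pNA; doses: one concentration, 8.5 µM nominal, 0.8% DMSO; times: 1 h compound preincubation, 2 h substrate hydrolysis at 25 °C; technique: 405 nm absorbance of p-nitroaniline, reads at 0 and 120 min; measure: % activation between DMSO and enzyme-spiked controls; repeats: single replicate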
CR mimetic SO: yeast age-related superoxide inhibition as caloric restriction mimetic; S. cerevisiae aged cells, superoxide DHE fluorescence; active compounds read low; superoxide response (% of plate mean), % at 10 µM; actives 0.18% (n = 330,000); AID 2690;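 active means superoxide response under a set limit, about three screen SD below normal, cut at about 65% in these data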;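 further: yeast aged for seven days with compound at 30 °C before DHE staining; 100% = average MFI of all compound-treated wells on the plate with controls excluded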
ARFGAP1 inh: inhibitors of rat ARFGAP1. Arfgap1-stimulated ARF1 GTP hydrolysis, GDP FP detection. AID 651572. inhibition, % at 16.5 µM. Q62848. actives 0.26% (n = 360,000);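 active means inhibition above a per-plate limit, mean inhibition of low control wells plus 3 SD, cut at about 25% in these data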;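 further: 0% = DMSO wells with enzyme and 100% = wells lacking Arfgap1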
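Replicates: Single well per compound | Assay system: Truncated rat Arfgap1 GAP domain | Control set: No-Arfgap1 wells (100%) versus DMSO full-reaction wells (0%) | Times: Enzyme reaction 120 min at 25 °C after 20 min preincubation | Reagent: Human ARF1(Δ1-17)-GTP substrate | Measured by: Tracer-displacement fluorescence polarization with EDTA stop, 620/688 nm | Measure: Percent inhibition of Arfgap1-stimulated GTP hydrolysis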
ASAP1 inh: ASAP1 ArfGAP inhibition; inhibition, % at 16.5 µM; ASAP1-stimulated ARF1 GTP hydrolysis, GDP FP detection; actives 0.19% (n = 360,000); Q9ULH1; AID 624377; in the data active means inhibition above about 25%;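 further: 0% = vehicle with enzyme and substrate and 100% = no enzyme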
LANA-H2B inh: blocks KSHV LANA binding to histone H2A/H2B; Q9QR71; AID 2629; actives 0.6% (n = 320,000); cell-free LANA-H2A/H2B peptide, fluorescence polarization; inhibition, % (no concentration beside the values); in the data active means inhibition mostly above about 10%, no sharp cut-off; inactive means mostly below about 6.7%
ARFGAP1 confirm: rat ARFGAP1 inhibition, confirmed; shares compounds with ARFGAP1 inh; inhibition, % at 16.5 µM; ARFGAP1-stimulated ARF1 GTP hydrolysis, GDP tracer FP; actives 30% (n = 890);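 active means average inhibition over triplicates above the hit cutoff set in the earlier primary screen, cut at about 25% in these data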;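 further: 0% = Arfgap1 plus ARF1-GTP with DMSO and 100% = wells lacking Arfgap1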
Target sequence (Q62848 whole entry, looked up): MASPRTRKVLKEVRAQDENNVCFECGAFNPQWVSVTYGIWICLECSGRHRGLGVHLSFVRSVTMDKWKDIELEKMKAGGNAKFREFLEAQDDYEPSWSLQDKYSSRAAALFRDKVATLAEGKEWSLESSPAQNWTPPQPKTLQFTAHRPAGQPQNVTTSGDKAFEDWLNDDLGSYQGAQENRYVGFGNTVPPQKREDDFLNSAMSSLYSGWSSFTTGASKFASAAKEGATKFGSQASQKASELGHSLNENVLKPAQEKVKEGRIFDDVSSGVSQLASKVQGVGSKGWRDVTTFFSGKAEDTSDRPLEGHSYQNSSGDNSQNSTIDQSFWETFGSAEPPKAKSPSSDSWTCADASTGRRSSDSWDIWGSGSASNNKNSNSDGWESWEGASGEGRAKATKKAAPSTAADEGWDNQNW
Active calls of the source: *. In the library only some 1.2% were active in any assay of this set; here they are far more common.

CCCc1ccc(Oc2cn[nH]c2-c2ccc(O)cc2O)cc1 was read as proCasp7 act -3.5, proCasp3 act 0.8, CR mimetic SO 118.8, ARFGAP1 inh 29.9*, ASAP1 inh 14.8, LANA-H2B inh -6.3 and ARFGAP1 confirm 18.4.
Cc1cc(-c2nnc3n2N=C(c2ccc(-c4ccccc4)cc2)CS3)n[nH]1 was read as proCasp7 act -5.4, proCasp3 act 2.8, CR mimetic SO 106.7, ARFGAP1 inh 20.0, ASAP1 inh 10.2 and LANA-H2B inh 4.9.
O=P(CCCO)(Cc1ccccc1)Cc1ccccc1 was read as proCasp7 act 3.9, proCasp3 act 10.7, CR mimetic SO 90.7, ARFGAP1 inh -11.3, ASAP1 inh -15.2 and LANA-H2B inh 1.1.
Screening COc1ccc(-c2cc(NC=O)c3ncc(-c4cccc(C(=O)NCCN(C)C)c4)n3c2)cc1 returned ARFGAP1 inh 27.4*, ASAP1 inh 8.3 and ARFGAP1 confirm 26.6*.
CCN1CCN(c2ccc(S(=O)(=O)N3CCCCC3)cc2NC(=O)/C=C/c2ccc([N+](=O)[O-])cc2)CC1 was read as proCasp7 act 2.1, proCasp3 act -6.5, CR mimetic SO 104.2, ARFGAP1 inh 42.5*, ASAP1 inh 28.6*, LANA-H2B inh 3.5 and ARFGAP1 confirm 45.4*.
For CC(C)CCc1noc(CN2CCN(CC(=O)NC(C)C)CC2)n1 the results were proCasp7 act 5.8, proCasp3 act 1.8, CR mimetic SO 101.3, ARFGAP1 inh 2.0, ASAP1 inh -5.4 and LANA-H2B inh -2.2.
`O=C(NNC(=S)NC(=O)C12CC3CC(CC(C3)C1)C2)c1ccncc1` gave proCasp7 act -33.2, proCasp3 act -21.5, CR mimetic SO 171.9, ARFGAP1 inh 37.5*, ASAP1 inh -9.9, LANA-H2B inh -1.8 and ARFGAP1 confirm -1.9.
`O=C(NCc1ccc(Cl)cc1)C(=O)NCC(c1ccco1)N1CCOCC1` (stereo not drawn) gave proCasp7 act 7.8, proCasp3 act -1.0, CR mimetic SO 105.7, ARFGAP1 inh 29.7*, ASAP1 inh 5.7, LANA-H2B inh 0.7 and ARFGAP1 confirm 3.3.
Screening COc1ccc(-c2nc(CS(=O)(=O)CC(=O)Nc3cccc(C(C)=O)c3)c(C)o2)cc1 returned proCasp7 act 9.8, proCasp3 act 7.2, CR mimetic SO 100.1, ARFGAP1 inh 26.5*, ASAP1 inh 15.8, LANA-H2B inh -3.0 and ARFGAP1 confirm 12.1.
`Nc1ccc2nc(-c3cccc(-c4nc5ccc(N)cc5[nH]4)c3)[nH]c2c1` gave proCasp7 act -6.5, proCasp3 act -14.4, CR mimetic SO 90.2, ARFGAP1 inh 60.2*, ASAP1 inh 7.8, LANA-H2B inh 0.6 and ARFGAP1 confirm 106.1*.
`CC/C(=N\NC(=O)CCC(=O)NCc1ccccc1)c1ccc(O)cc1` gave proCasp7 act -0.9, proCasp3 act 0.2, CR mimetic SO 90.0, ARFGAP1 inh 11.6, ASAP1 inh -13.1 and LANA-H2B inh -8.6.
Screening COc1ccc(N/N=C/c2c(C(=O)O)ccc3ccccc23)cc1 returned proCasp7 act -34.7, proCasp3 act 13.1, CR mimetic SO 86.3, ARFGAP1 inh 26.2*, ASAP1 inh 11.3, LANA-H2B inh -4.4 and ARFGAP1 confirm 31.4*.
Screening Cc1ccc2c(CC(=O)N3CCOCC3)coc2c1 returned proCasp7 act -15.8, proCasp3 act 2.5, CR mimetic SO 108.7, ARFGAP1 inh 1.4, ASAP1 inh -3.6 and LANA-H2B inh -1.3.
O=C(CSc1nc2c(c(=O)n1-c1ccc(Br)cc1)SCC2)NCc1ccco1 was read as proCasp7 act 2.3, proCasp3 act -10.9, CR mimetic SO 86.9, ARFGAP1 inh 29.3*, ASAP1 inh -3.0, LANA-H2B inh 4.9 and ARFGAP1 confirm -2.7.
Cc1cc2c(c(=O)o1)[C@@]1(C(=O)N(C)c3c(Br)cccc31)C1=C(CCCC1=O)O2 was read as ARFGAP1 inh 7.1 and ASAP1 inh 0.0.
`CCOC(=O)c1c(O)c2ccccc2n(-c2ccccc2)c1=O` gave proCasp7 act -7.1, proCasp3 act -9.2, CR mimetic SO 89.7, ARFGAP1 inh -2.5, ASAP1 inh 2.9 and LANA-H2B inh 2.6.
For CCNC(=O)NC(=O)C(C)Sc1nc2cc(C(=O)OC)ccc2c(=O)n1-c1ccccc1 (stereo not drawn) the results were proCasp7 act 11.4, proCasp3 act 0.4, CR mimetic SO 97.3, ARFGAP1 inh 26.6*, ASAP1 inh -1.4, LANA-H2B inh 1.7 and ARFGAP1 confirm 5.9.
Screening CCOc1ccccc1N(C)S(=O)(=O)c1ccc2[nH]cc(C(=O)N(CCOC)CCOC)c(=O)c2c1 returned proCasp7 act 9.3, proCasp3 act 3.9, CR mimetic SO 90.2, ARFGAP1 inh 9.4, ASAP1 inh -0.5 and LANA-H2B inh 2.9.
`CC(=O)Nc1ccc(N2C(=O)CC(N3CCSCC3)C2=O)cc1` (stereo not drawn) gave proCasp7 act -14.3, proCasp3 act -26.3, CR mimetic SO 90.1, ARFGAP1 inh 25.4*, ASAP1 inh -1.0, LANA-H2B inh -3.5 and ARFGAP1 confirm 2.0.
`COC(=O)c1ccc(N2CCN(C)CC2)c(NC(=O)COc2ccccc2Cl)c1` gave proCasp7 act -6.9, proCasp3 act -7.7, CR mimetic SO 106.3, ARFGAP1 inh 27.4*, ASAP1 inh 3.5, LANA-H2B inh -3.1 and ARFGAP1 confirm 2.3.
For CCOC(=O)c1c(NC(=O)C[n+]2ccc(N(C)C)cc2)sc(C)c1C the results were proCasp7 act -1.5, proCasp3 act 0.8, CR mimetic SO 100.1, ARFGAP1 inh 25.1*, ASAP1 inh 13.7, LANA-H2B inh -9.0 and ARFGAP1 confirm 6.6.
Cc1ccc(NC(=O)C2C3/C=C\CCCCC32)cc1C (stereo not drawn) was read as proCasp7 act 1.0, proCasp3 act 7.2, CR mimetic SO 113.7, ARFGAP1 inh 44.2*, ASAP1 inh 9.4, LANA-H2B inh -0.2 and ARFGAP1 confirm -3.0.
`COc1ccc(N2CC(C(=O)Nc3ccc(S(=O)(=O)Nc4nccs4)cc3)CC2=O)c(OC)c1` (stereo not drawn) gave proCasp7 act 0.8, proCasp3 act 0.7, CR mimetic SO 96.5, ARFGAP1 inh 24.7*, ASAP1 inh 1.9, LANA-H2B inh -0.2 and ARFGAP1 confirm 0.2.
For Cc1ccc(CNS(=O)(=O)NCc2cccs2)cc1 the results were proCasp7 act 2.4, proCasp3 act 1.9, CR mimetic SO 107.3, ARFGAP1 inh 11.0, ASAP1 inh -7.0 and LANA-H2B inh -0.2.
For COc1ccc(-n2c(=S)[nH]c3cc(C(=O)N4CCN(c5ccccc5)CC4)ccc3c2=O)c(OC)c1 the results were proCasp7 act -1.3, proCasp3 act 2.2, CR mimetic SO 108.8, ARFGAP1 inh 9.4, ASAP1 inh 13.6 and LANA-H2B inh -2.4.

From PubChem
